From PMC552956 (Nucleic Acids Research, 2005)
Where “and” joins values, the source holds several entries; their conditions need not be identical. Equal values may be shown once. Entries after “also recorded” stand apart in the source; their conditions may differ.

How the values were obtained:
[1] = biological target: HIV-1 RT RNase H activity (Human immunodeficiency virus type 1 group M subtype B, UniProt P04585); assay: HIV-1 RT-catalyzed polypurine tract; assay type: biochemical; settings: single concentration of 50 μM
How it was run: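 Recombinant wild-type p66/p51 HIV-1 RT was expressed in E. coli. The substrate was a 5′[32P]-labeled HIV-1 PPT RNA primer, extended at its 3′ end by five deoxynucleotides, hybridized to its DNA complement. Test compound was diluted from a 20 mM DMSO stock into reaction buffer and tested at 50 μM. Controls were no inhibitor and DMSO alone. PPT hydrolysis products were assessed qualitatively.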

12mer RNA/DNA hybrid = assay: Surface plasmon resonance binding to immobilized RNA/DNA hybrid; settings: SPR; for binding to RNA/DNA hybrid substrate: concentration range of 50 nM–10 mM
HIV-2 RT DNA polymerase = HIV-2 RT DNA polymerase (Human immunodeficiency virus type 2 subtype A, UniProt P04584); assay: DNA polymerase activity of HIV-2 RT; assay type: biochemical; settings: 50 μM
[2] = biological target: HIV-2 RT-associated RNase H (Human immunodeficiency virus type 2 subtype A, UniProt P04584); assay: RNase H activity on fluorescent RNA/DNA hybrid, HIV-2 RT; assay type: biochemical; settings: for IC50 HIV-2 RT: RNase H activity, triplicate assays
How it was run: (§1)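 RNase H cleavage of a fluorescent RNA/DNA hybrid was measured with recombinant E. coli-expressed RT (wild-type p66/p51 for HIV-1; same expression system for HIV-2). Test compound, from a 20 mM DMSO stock, was tested in 2-fold dilutions from 100 μM to […]. Fluorescence was read every 40 s over 30 min. Rates came from the linear portion of the curves, and dose–response curves were fitted. Assays were run in triplicate.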

[3] = biological target: HIV-1 RT-associated RNase H (Human immunodeficiency virus type 1 group M subtype B, UniProt P04585); assay: RNase H activity on fluorescent RNA/DNA hybrid, HIV-1 RT; assay type: biochemical; settings: for IC50: IC50 HIV-1 RT; for IC50 / IC50 HIV-1 RT: RNase H activity, triplicate assays
How it was run: as §1

HIV-1 infection = assay: Cellular models of HIV-1 infection; assay type: cell-based
HIV-1 RT DNA polymerase = HIV-1 RT DNA polymerase (Human immunodeficiency virus type 1 group M subtype B, UniProt P04585); assay: DNA-dependent DNA polymerase activity of HIV-1 RT; assay type: biochemical; settings: single concentration of 50 μM
E.coli RNase HI = biological target: T1, E.coli RNase HI (Escherichia coli, UniProt P0A7Y4); assay: RNase H activity on fluorescent RNA/DNA hybrid, E.coli RNase H; assay type: biochemical; settings: for IC50: IC50 E.c. Rnase H
T1 sequence (P0A7Y4 1-155): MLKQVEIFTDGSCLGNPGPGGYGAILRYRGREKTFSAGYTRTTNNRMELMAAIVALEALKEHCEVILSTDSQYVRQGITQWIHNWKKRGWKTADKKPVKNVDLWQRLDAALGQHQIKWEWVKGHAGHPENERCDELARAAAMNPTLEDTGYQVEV

human RNase H = biological target: T2, human RNase H (Homo sapiens, UniProt O60930); assay: RNase H activity on fluorescent RNA/DNA hybrid, human RNase H; assay type: biochemical
T2 sequence (O60930 1-286): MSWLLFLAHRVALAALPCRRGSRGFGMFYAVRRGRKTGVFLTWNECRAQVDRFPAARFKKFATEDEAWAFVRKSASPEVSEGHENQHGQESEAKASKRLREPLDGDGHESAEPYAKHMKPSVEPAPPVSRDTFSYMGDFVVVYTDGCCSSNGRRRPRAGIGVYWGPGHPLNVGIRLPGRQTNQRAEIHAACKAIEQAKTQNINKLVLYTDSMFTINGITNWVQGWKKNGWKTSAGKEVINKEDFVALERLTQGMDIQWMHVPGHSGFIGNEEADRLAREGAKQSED

Chain of HIV-2 RT-associated RNase H (P04584 613-1171 limits assumed): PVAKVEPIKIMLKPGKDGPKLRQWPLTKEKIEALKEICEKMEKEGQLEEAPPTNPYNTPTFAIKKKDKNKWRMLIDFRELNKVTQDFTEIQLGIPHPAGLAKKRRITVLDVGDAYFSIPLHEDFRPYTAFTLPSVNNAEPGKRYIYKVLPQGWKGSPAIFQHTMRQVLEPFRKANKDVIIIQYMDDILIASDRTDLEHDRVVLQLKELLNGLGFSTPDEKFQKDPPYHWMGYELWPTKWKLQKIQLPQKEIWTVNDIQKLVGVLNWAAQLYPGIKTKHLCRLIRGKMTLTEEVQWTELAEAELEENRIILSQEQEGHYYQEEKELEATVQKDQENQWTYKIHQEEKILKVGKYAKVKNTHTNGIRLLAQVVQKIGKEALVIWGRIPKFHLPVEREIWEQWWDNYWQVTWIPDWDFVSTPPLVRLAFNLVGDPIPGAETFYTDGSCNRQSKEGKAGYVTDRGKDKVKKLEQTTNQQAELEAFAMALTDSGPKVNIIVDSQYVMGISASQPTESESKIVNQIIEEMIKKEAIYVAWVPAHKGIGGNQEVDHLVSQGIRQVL
Chain of HIV-2 RT-associated RNase H (P04584 613-1051 partner limits assumed): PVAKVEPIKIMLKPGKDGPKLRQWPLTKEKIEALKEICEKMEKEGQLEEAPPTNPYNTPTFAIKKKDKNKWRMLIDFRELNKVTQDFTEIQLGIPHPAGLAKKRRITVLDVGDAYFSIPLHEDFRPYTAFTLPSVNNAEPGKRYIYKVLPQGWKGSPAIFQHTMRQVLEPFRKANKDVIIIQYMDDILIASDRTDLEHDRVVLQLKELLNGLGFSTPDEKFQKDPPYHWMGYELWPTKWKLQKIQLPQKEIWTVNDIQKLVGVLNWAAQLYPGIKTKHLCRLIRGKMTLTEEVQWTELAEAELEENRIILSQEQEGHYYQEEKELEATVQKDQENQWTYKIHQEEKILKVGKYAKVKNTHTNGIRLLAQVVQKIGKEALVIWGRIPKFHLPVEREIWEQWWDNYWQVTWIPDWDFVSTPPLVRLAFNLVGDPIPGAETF
Chain of HIV-2 RT DNA polymerase (P04584 613-1171 limits assumed): as the sequence (P04584 613-1171 limits assumed) above
Chain of HIV-2 RT DNA polymerase (P04584 613-1051 partner limits assumed): as the sequence (P04584 613-1051 partner limits assumed) above

Structure (SMILES)	binding to RNA/DNA hybrid substrate (12mer RNA/DNA hybrid)	IC50 [2] [µM]	IC50 [3]	IC50 (E.coli RNase HI; triplicate assays)	IC50 (human RNase H) [µM]	other results
CC(C)c1ccc(O)c(=O)c(O)c1 [β-Thujaplicinol, 2,7-dihydroxy-4-1(methylethyl)-2,4,6-cycloheptatrien-1-one]	do not bind	0.77	0.2 µM and 0.21 µM	~50 µM and 50 µM	–	inhibition of PPT processing [1]: almost complete inhibition; inhibition of DNA polymerase activity of HIV-2 RT (HIV-2 RT DNA polymerase): without affecting; also recorded: unaffected; Ki [3]: 0.2 ± 0.07 µM; mode of inhibition of HIV-1 RT/RNase H ([3]; non-linear fitting): mixed-type inhibition; activity in cellular models of HIV-1 infection (HIV-1 infection): inactive; inhibition of DNA-dependent DNA polymerase activity of HIV-1 RT (HIV-1 RT DNA polymerase): failed to inhibit; also recorded: without affecting; also recorded: do not inhibit; also recorded: unaffected; E.coli RNase H less sensitive than HIV-1 RNase H (E.coli RNase HI): ~250 fold
CC(C)c1ccc(O)c(=O)cc1 [γ-Thujaplicin, 2-hydroxy-5-1(methylethyl)-2,4,6-cycloheptatrien-1-one]	–	> 100	> 100 µM	> 100 µM	2	IC50 HIV-2 RT [2]: failed to inhibit; IC50 HIV-1 RT [3]: failed to inhibit
CC(C)c1cccc(=O)c(O)c1 [β-Thujaplicin, 2-hydroxy-4-(1-methylethyl)-2,4,6-cycloheptatrien-1-one]	do not bind	> 100	> 100 µM	> 100 µM	> 100	IC50 Hu Rnase H (human RNase H; triplicate assays): completely inactive; IC50 HIV-2 RT [2]: completely inactive; IC50 HIV-1 RT [3]: completely inactive; IC50 E.c. Rnase H (E.coli RNase HI; triplicate assays): completely inactive
CC(C)c1ccccc(=O)c1O [α-Thujaplicin, 2-hydroxy-3-(1-methylethyl)-2,4,6-cycloheptatrien-1-one]	do not bind	33	50 µM	> 100 µM	12	–
O=c1cccccc1O [Tropolone, 2-hydroxy-2,4,6-cycloheptatrien-1-one]	–	> 100	> 100 µM	> 100 µM	3	–
CC(C)=CCc1ccc(=O)c(O)cc1C(C)C [Nootkatin, 2-hydroxy-5-(3-methyl-2-butenyl)-4-(1-methylethyl)-2,4,6-cycloheptatrien-1-one]	–	> 100	> 100 µM	> 100 µM	25	–
CC[n+]1c(-c2ccccc2)c2cc(N)ccc2c2ccc(N)cc21 [ethidium bromide, reference compound]	–	–	–	–	–	Kd (12mer RNA/DNA hybrid; read-out: Kd for intercalation into RNA/DNA hybrid, 25°C): ~1.5 µM
